# Hits are enriched below; roughly 5.1% of the tested compounds scored in any of these assays.
# APP 5'UTR act: APP 5'UTR luciferase reporter activation | SH-SY5Y APP 5'UTR luciferase reporter, luminescence; zero percent = DMSO vehicle wells | hit rate 1% among 190,000 | activation, % at 2 µM;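 active = activation above a set limit, based on mean plus 3 SD of controls, cut at about 140% in these data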
# STAT3 activator: increases IL-6 driven STAT3 reporter signal; U3A cells, IL-6 STAT3-luciferase reporter, luminescence; 100% = signal with IL-6 EC80 alone; activation (% of control), % at 5.6 µM; hit rate 0.91% among 190,000; AID 871;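 active = activation above the screen-wide mean of compound activation plus 3 SD, cut at about 130% in these data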;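 also: 0% = background luminescence of wells with medium and substrate only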
#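 Test system: STAT3-luciferase reporter U3A cells; Detection: reporter luminescence signal; Times: 1 h compound pre-exposure, 6 h IL-6 stimulation, 37 °C; Benchmarks: IL-6-only high control; Also added: IL-6 stimulus at 33 ng/mL final.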
# STAT3 blocker: inhibitors of IL-6 induced STAT3 signaling | hit rate 0.89% among 190,000 | U3A cells, IL-6 STAT3-luciferase reporter, luminescence; host cell line lacks STAT1 | AID 862 | inhibition, % at 5.5 µM;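 active = inhibition above the mean inhibition across all screened compounds plus 3 SD, cut at about 44% in these data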;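 also: 0% = DMSO only wells and 100% = 100 µM nifuroxazide control wells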
# STAT1 blocker: inhibitors of IFN-gamma induced STAT1 signaling; hit rate 0.35% among 200,000; AID 920; NIH 3T3 STAT1-luciferase reporter, luminescence; inhibition, % at 5.5 µM;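 active = inhibition above a set limit, the mean inhibition across all tested compounds plus 3 SD, cut at about 34% in these data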;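 also: 0% = IFN-gamma with DMSO and 100% = IFN-gamma with 300 µM nifuroxazide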
# NF-kB neuron act: raises NF-kB expression in human neuronal cells. fold change at 12.5 µM. hit rate 1.6% among 190,000. NF-kB reporter expression; active compounds read high; in the data active = fold change above about 3.3
# STAT1 activator: increases IFN-gamma driven STAT1 reporter signal; NIH 3T3 STAT1-luciferase reporter, luminescence; 100% = IFN-gamma alone, no compound; activation (% of control), % at 5.5 µM; hit rate 2.6% among 200,000;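 active = activation above the screen-wide mean activation plus 3 SD, cut at about 130% in these data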;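 also: raw ratio to IFN-gamma control signal so 100% means no change and 0% no light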
# * marks the source's active call; other numbers are inactive results; . = not tested or not shown.
SMILES,APP 5'UTR act,STAT3 activator,STAT3 blocker,STAT1 blocker,NF-kB neuron act,STAT1 activator
CCOC(=O)CC(=O)CSc1nc(-c2cccnc2)ccc1C#N,0,89,17,2,1.1,98
COc1cc(SC)ccc1C(=O)Nc1ccccc1C#N,-6,133*,-38,-26,1.9,124
CCOCCCn1c(=N)c(C(=O)Nc2cc(C)on2)cc2c(=O)n3ccccc3nc21,7,99,5,17,.,85
CC(C)(C)N=Cc1cc(-c2ccccc2)sc1O,.,100,0,-45,3.3,138*
NNC(=O)c1cccc(COc2ccc3c(c2)CCC3)c1,39,19,95*,60*,2.9,46
CCCCOCCCNC(=O)CC(C)c1ccccc1 (configuration not stated),6,103,-3,11,1.3,90
Cc1ccc(NC(=O)Nc2ccc3c(c2)N(C)C(=O)CS3)nc1,-1,74,33,-31,1.1,129*
COc1cc(/C(C)=N/NC(=O)CSc2nncn2C)ccc1OCc1ccccc1Cl,27,91,11,-32,1,129*
O=C(c1ccc(F)cc1)c1ccc(N2CCCC2)cc1,57,102,4,-41,1.8,138*
CCOC(=O)Cc1ccc2sc(-c3ccccc3)nc2c1,178*,93,8,-43,9.4*,139*
Clc1ccc(OCc2cc(-c3ccccc3)no2)cc1Cl,12,92,15,-10,1.8,109
O=C(O)CNS(=O)(=O)c1ccc(Br)s1,-7,107,-2,3,1.2,98
C=CCOC(=O)N1CCN(c2cccc(C(F)(F)F)c2)CC1,9,88,23,2,1.2,98
O=C(N/N=C/c1c[nH]c2ccccc12)c1ccn(Cc2ccc(Cl)cc2Cl)n1,8,135*,-33,6,1.1,95
Cc1ccc2[nH]c(O)c(N=NC(=O)CCc3ccccc3)c2c1Br,-5,98,3,-4,1.3,103
NC(=O)c1cccnc1Nc1ccccc1F,-7,104,-2,3,1.4,97
O=C(N/N=C/c1ccc([N+](=O)[O-])o1)c1cc(-c2cccc(Br)c2)nc2ccccc12,2,104,2,4,1.4,97
COC(=O)c1ccc2nc(NC(=O)C(C)(C)C)sc2c1,108,16,100*,74*,1.1,31
COCCNc1c(-c2cc3ccc(C)c(C)c3[nH]c2=O)nc2ccccn12,121,93,10,-34,2.2,130*
CC1(C)Nc2ccccc2N(Cc2ccc([N+](=O)[O-])cc2)C1=O,16,100,-1,-3,1.1,103
O=C(Nc1ccccc1C(=O)N1CCOCC1)c1ccc(F)cc1,-2,104,-8,1,0.94,99
COc1cc(Cl)c(C)cc1NC(=O)CSc1nnc(CCC(=O)O)c(=O)[nH]1,13,107,-7,-3,0.89,102
O=C(Nc1nc2ccc([N+](=O)[O-])cc2s1)c1ccco1,76,86,21,-16,2.4,115
Cc1ccc(C(=O)Nc2ccc(C(F)(F)F)n(C)c2=O)cc1,71,104,-3,-37,0.99,133*
COc1ccc(/C=N/n2c(-c3cccs3)n[nH]c2=S)cc1,8,82,24,-8,5.2*,107
SMILES,APP 5'UTR act,STAT3 activator,STAT3 blocker,STAT1 blocker,NF-kB neuron act,STAT1 activator
Cc1nn(-c2ncc(C(F)(F)F)cc2Cl)c(=O)n1-c1ccccc1F,0,106,-3,1,1.2,97
c1ccc(N2CCN(c3nc4cc5c(cc4s3)OCO5)CC2)cc1,80,66,41,-50,3.8*,146*
Cc1nc(N2CCCCC2)c2c(-c3cccs3)csc2n1,-6,108,-7,7,7.8*,92
CC(C)CNC(=O)NC1(C(F)(F)F)Oc2ccccc2O1,3,106,-4,-19,3.2,116
COc1cccc(-c2noc(-c3ccc4c(c3)OCO4)n2)c1,159*,42,72*,41*,5.7*,62
CCCCOc1ccc(/C=C/C(=O)NC2=Nc3ccccc3NC(C)=C2C(=O)OCC)cc1OC,-11,98,4,4,0.98,96
COc1ccc(-c2coc3cc(OC)cc(OC)c3c2=O)cc1,27,.,.,-32,1.8,128
O=C(CCc1ccccc1)Nc1cc(C(=O)O)cc(C(=O)O)c1,12,105,-3,-8,1.2,105
COc1ccc(NC(=O)/C=C/c2ccco2)cn1,69,93,8,-27,2.3,126
CCn1cnc2sc(C(=O)Oc3cccc(C)c3)c(C)c2c1=O,10,88,24,-36,1.8,132*
Cc1cccc(C)c1NC(=O)CN1C(=O)NC(C)(CCc2ccccc2)C1=O (configuration not stated),9,111,-8,13,1,87
COc1ccc(-c2ccc(-c3nnn(CC(C)=O)n3)cc2)cc1,87,95,11,-36,2.2,133*
Cc1c(Cl)cccc1NC(=O)Cn1c(-c2ccc(F)cc2)noc1=O,-6,109,-8,6,1.4,93
CC(OC(=O)c1ccccc1NCc1ccco1)C(=O)Nc1ncc(Cl)cc1Cl (configuration not stated),0,104,0,9,0.87,93
COC(=O)c1sc(NC(=S)NC(=O)c2ccccc2F)nc1C,78,108,-7,-32,1.3,129*
COc1cccc(N2CCN(c3cnc4ccccc4n3)CC2)c1,41,95,8,-41,1.1,134*
Cc1ccc(CNS(=O)(=O)NCc2ccc(Cl)cc2)cc1,4,107,-3,-3,1.2,102
C=CCN(C(=O)CSc1nc2c(sc3ccccc32)c(=O)n1CCN(CC)CC)c1ccccc1,21,105,6,1,0.72,98
CN(C)S(=O)(=O)c1ccc(C(=O)NCCOc2ccccc2)cc1,.,116,-16,-41,2.8,131*
Oc1ccc(-c2nc(-c3ccc(O)c(O)c3)cs2)cc1,-94,115,-11,6,3.8*,95
N#Cc1cc(C#N)c(N2CCN(c3ccccn3)CC2)nc1N,68,119,-16,-39,0.97,136*
CC(C)NS(=O)(=O)c1ccc(OCC(=O)N2CCCC2)cc1,13,95,9,-6,0.97,110
Cc1cc(C)n(C(CC(=O)O)C(=O)O)n1 (configuration not stated),139*,100,6,-6,1,105
Cc1cccc(-c2nnc(-c3ccc(N)cc3)o2)c1,57,84,22,-51,4*,147*
COc1ccc(C(c2c[nH]c3ccccc23)c2c[nH]c3ccccc23)cc1O,-3,192*,-107,-1,0.95,101
Cc1ccccc1-c1nnc(SCc2ccccc2)o1,44,101,2,-35,2.9,132*
CC(C)Cn1c(N)c(C(=O)COC(=O)c2ccc(Cl)cc2)c(=O)n(C)c1=O,-13,75,31,16,0.75,85

# Compound activity: PubChem BioAssay, several laboratories
